Measured values taken from ChEMBL document CHEMBL4480447, “Acrotrione: An Oxidized Xanthene from the Roots of Acronychia pubescens” (J Nat Prod, 2019).

Assays:
[1] = Cytotoxicity against HEK293 cells assessed as growth inhibition after 72 hrs by resazurin dye-based fluorescence assay relative to control; format: cell-based; parameters: concentration or dose not given beside the values; details: human, read-out: GI
Summary of the method: (§1)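 HEK293 cells kept in DMEM with 10% FBS. Exposed to compound for 72 h at 37 °C, 5% CO2; 16-point dose-response, 40 μM to 0.4 nM final, three concentrations per log, from 10 mM DMSO stocks. Medium then replaced with 44 μM resazurin; fluorescence read after 5−6 h (ex/em 530/595 nm). Data normalized to puromycin (5 μM) and 0.4% DMSO controls; IC50 from four-parameter logistic fit.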

[2] = Selectivity ratio of IC50 for Plasmodium falciparum Dd2 ring stage forms to IC50 for Plasmodium falciparum 3D7 ring stage forms; format: functional
Summary of the method: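 Sixteen-point dose-response, 40 μM to 0.4 nM final. Fit is four-parameter logistic on percent inhibition normalized to puromycin (5 μM) and 0.4% DMSO. Ratio is Dd2 IC50 over 3D7 IC50.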

Plasmodium falciparum [3] = experiment: Antiplasmodial activity against drug-sensitive Plasmodium falciparum 3D7 ring stage forms assessed as inhibition of parasite growth after 72 hrs by DAPI staining-based confocal microscopic analysis; format: functional, organism-based; details: 3D7, 72 h
Plasmodium falciparum [4] = experiment: Antiplasmodial activity against drug-resistant Plasmodium falciparum Dd2 ring stage forms assessed as inhibition of parasite growth after 72 hrs by DAPI staining-based confocal microscopic analysis; format: functional, organism-based; details: Dd2, 72 h
Summary of the method: (§2)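 Compounds from 10 mM DMSO stocks, 16-point dose-response, 40 μM to 0.4 nM final. Incubation 72 h at 37 °C, 90% N2/5% CO2/5% O2. DAPI stain, confocal imaging. Percent inhibition normalized to puromycin 5 μM and 0.4% DMSO controls; IC50 by four-parameter logistic fit.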

Plasmodium falciparum [5] = experiment: Antiplasmodial activity against drug-resistant Plasmodium falciparum Dd2 ring stage forms assessed as inhibition of parasite growth at 40 uM after 72 hrs by DAPI staining-based confocal microscopic analysis; format: functional; details: Dd2, 72 h, read-out: GI; summary of the method: as §2
Plasmodium falciparum [6] = experiment: Antiplasmodial activity against drug-sensitive Plasmodium falciparum 3D7 ring stage forms assessed as inhibition of parasite growth at 40 uM after 72 hrs by DAPI staining-based confocal microscopic analysis; format: functional; details: 3D7, 72 h, read-out: GI
Summary of the method: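 Exposed to compound for 72 h at 37 °C under 90% N2/5% CO2/5% O2. DAPI staining followed by confocal imaging. Percent inhibition normalized to puromycin (5 μM) and 0.4% DMSO controls.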

[7] = Selectivity index, ratio of IC50 for HEK293 cells to IC50 for drug-sensitive Plasmodium falciparum 3D7 ring stage forms; format: toxicity; details: human; read-out: Ratio IC50
HEK293 = experiment: Cytotoxicity against HEK293 cells after 72 hrs by resazurin dye-based fluorescence assay; format: cell-based; details: Homo sapiens, HEK293, 72 h; summary of the method: as §1

Compound | inhibition at 72 h [1] | Ratio IC50 [2] | IC50 (Plasmodium falciparum [3]) | IC50 (Plasmodium falciparum [4]) | inhibition of growth at 40 µM (Plasmodium falciparum [5]) | inhibition of growth at 40 µM (Plasmodium falciparum [6]) | selectivity ratio [7] | IC50 (HEK293)
COc1c(CC=C(C)C)c2c(c(O)c1C(C)=O)[C@H](CC(C)C)[C@H]1C(=O)C(C(C)=O)=C3O[C@@H](C(C)(C)O)C[C@@]3(O)[C@@]1(O)O2 | 80.7% | 1.7 | 2700 nM | 4700 nM |  |  |  | 
COc1c(CC=C(C)C)c(O)cc(O)c1C(C)=O | 79.1% | 1.7 | 1800 nM | 3100 nM |  |  |  | 
COc1c(CC=C(C)C)c(O)c(C=O)c(O)c1C(C)=O [ACRONYCULATIN A] | 7.4% |  |  |  | 19.8% | 37.5% |  | 
C[C@H]1[C@@H](O)O[C@@H]2O[C@@]3(C)CC[C@H]4[C@H](C)CC[C@@H]1[C@@]24OO3 [ARTENIMOL] | 41.1% | 1.8 |  |  |  |  |  | 
C[C@H]1[C@H](OC(=O)CCC(=O)O)O[C@@H]2O[C@@]3(C)CC[C@H]4[C@H](C)CC[C@@H]1[C@@]24OO3 [ARTESUNATE] | 62.5% |  |  | 3.3 nM |  |  |  | 
CCN(CC)CCCC(C)Nc1ccnc2cc(Cl)ccc12 (stereo not drawn) [CHLOROQUINE] | 53.2% |  |  |  |  |  |  | 
COc1ccc(C[C@H](N)C(=O)N[C@H]2[C@@H](O)[C@H](n3cnc4c(N(C)C)ncnc43)O[C@@H]2CO)cc1 [PUROMYCIN] |  | 1.1 | 70.2 nM | 74.7 nM |  |  | 9.9 | 694 nM
CCc1nc(N)nc(N)c1-c1ccc(Cl)cc1 [PYRIMETHAMINE] | 52% |  | 7.7 nM |  |  |  |  | 
COc1ccc2nc3cc(Cl)ccc3c(Nc3cc(CN4CCCC4)c(O)c(CN4CCCC4)c3)c2n1 [PYRONARIDINE] |  | 1.3 | 8.2 nM | 11 nM |  |  | 246 | 1990 nM
